Measured values as given in ChEMBL document CHEMBL1275556, “High prevalence of plasmid-mediated quinolone resistance genes qnr and aac(6')-Ib-cr in clinical isolates of Enterobacteriaceae from nine teaching hospitals in China” (2008).
≈ marks a conversion by molar mass, not a printed value.

How the values were obtained:
Citrobacter freundii [1] = assay: Antimicrobial activity against aac(6')-Ib-cr-positive Citrobacter freundii PU55 harboring GyrA T83I, ParC S80I mutant, wild-type GyrB, qnrA genes by agar dilution method; format: functional
Summary of the method: (§1)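 MICs were determined by the CLSI agar dilution method (M7-A7) and interpreted against CLSI M100-S17 breakpoints.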

Citrobacter freundii [2] = assay: Antimicrobial activity against aac(6')-Ib-cr-positive Citrobacter freundii PU55T harboring wild-type GyrA, ParC, GyrB and qnrA genes by agar dilution method
Klebsiella pneumoniae [3] = assay: Antimicrobial activity against aac(6')-Ib-cr-negative Klebsiella pneumoniae SY22 harboring GyrA S83I, ParC S80I mutant, wild-type GyrB and qnrS genes by agar dilution method; format: functional; summary of the method: as §1
Klebsiella pneumoniae [4] = assay: Antimicrobial activity against aac(6')-Ib-cr-negative Klebsiella pneumoniae SY22T harboring qnrS gene by agar dilution method; format: functional; summary of the method: as §1
Klebsiella pneumoniae [5] = assay: Antimicrobial activity against aac(6')-Ib-cr-positive Klebsiella pneumoniae SY26 harboring GyrA S83I, ParC S80I mutant, wild-type GyrB and qnrB genes by agar dilution method; format: functional
Summary of the method: (§2)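 MICs were determined on clinical isolates by CLSI agar dilution (M7-A7) and interpreted against CLSI M100-S17 breakpoints.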

Klebsiella pneumoniae [6] = assay: Antimicrobial activity against aac(6')-Ib-cr-positive Klebsiella pneumoniae SY26T harboring wild-type GyrA, ParC, GyrB and qnrB genes by agar dilution method; format: functional
Summary of the method: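 Transconjugants were made by conjugating a qnr/aac(6')-Ib-cr donor with azide-resistant E. coli J53. MICs were read by CLSI agar dilution (M7-A7) and interpreted per M100-S17.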

Citrobacter freundii [7] = assay: Antimicrobial activity against aac(6')-Ib-cr-positive Citrobacter freundii TJ15 harboring GyrA T83I, ParC S80I mutant, wild-type GyrB, qnrB genes by agar dilution method; format: functional; summary of the method: as §1
Klebsiella pneumoniae [8] = assay: Antimicrobial activity against aac(6')-Ib-cr-positive Klebsiella pneumoniae WH99 harboring wild-type GyrA, ParC, GyrB and qnrB genes by agar dilution method; format: functional; summary of the method: as §2
Klebsiella pneumoniae [9] = assay: Antimicrobial activity against aac(6')-Ib-cr-positive Klebsiella pneumoniae WH99T harboring qnrB gene by agar dilution method; format: functional
Summary of the method: (§3)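 Transconjugants were made by conjugating a qnr/aac(6')-Ib-cr donor with azide-resistant E. coli J53. Selection used Trypticase soy agar with sodium azide 150 µg/ml and sulfamethoxazole 180 µg/ml. […] MICs were read by CLSI agar dilution (M7-A7) and interpreted per M100-S17.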

Klebsiella pneumoniae [10] = assay: Antimicrobial activity against aac(6')-Ib-cr-positive Klebsiella pneumoniae GZ40 harboring GyrA S83I, ParC S80I mutant, wild-type GyrB and qnrB genes by agar dilution method; format: functional; summary of the method: as §1
Klebsiella pneumoniae [11] = assay: Antimicrobial activity against aac(6')-Ib-cr-positive Klebsiella pneumoniae GZ40T harboring qnrB gene by agar dilution method
Citrobacter freundii [12] = assay: Antimicrobial activity against aac(6')-Ib-cr-positive Citrobacter freundii JN1 harboring GyrA T83I, ParC S80I mutant, wild-type GyrB and qnrA genes by agar dilution method; format: functional; summary of the method: as §1
Citrobacter freundii [13] = assay: Antimicrobial activity against aac(6')-Ib-cr-positive Citrobacter freundii JN1T by agar dilution method; format: functional; summary of the method: as §1
Klebsiella pneumoniae [14] = assay: Antimicrobial activity against aac(6')-Ib-cr-positive Klebsiella pneumoniae JN132 harboring GyrA S83I, ParC S80I mutant, wild-type GyrB and qnrB genes by agar dilution method; format: functional; summary of the method: as §2
Klebsiella pneumoniae [15] = assay: Antimicrobial activity against aac(6')-Ib-cr-positive Klebsiella pneumoniae JN132T harboring qnrB gene by agar dilution method; format: functional; summary of the method: as §3
Klebsiella pneumoniae [16] = assay: Antimicrobial activity against aac(6')-Ib-cr-positive Klebsiella pneumoniae JN41 harboring GyrA S83I, ParC S80I mutant, wild-type GyrB and qnrB genes by agar dilution method; format: functional; summary of the method: as §2
Klebsiella pneumoniae [17] = assay: Antimicrobial activity against aac(6')-Ib-cr-positive Klebsiella pneumoniae JN41T harboring qnrB gene by agar dilution method; format: functional; summary of the method: as §3
Citrobacter freundii [18] = assay: Antimicrobial activity against aac(6')-Ib-cr-negative Citrobacter freundii JN64 harboring GyrA T83I, wild-type ParC, GyrB and qnrA genes by agar dilution method; format: functional; summary of the method: as §1
Citrobacter freundii [19] = assay: Antimicrobial activity against aac(6')-Ib-cr-positive Citrobacter freundii JS33 harboring GyrA T83I mutant, wild-type ParC, GyrB, qnrA and qnrB genes by agar dilution method; format: functional; summary of the method: as §1
Citrobacter freundii [20] = assay: Antimicrobial activity against aac(6')-Ib-cr-positive Citrobacter freundii JS33T harboring qnrA gene by agar dilution method; format: functional; summary of the method: as §1
Enterobacter cloacae [21] = assay: Antimicrobial activity against aac(6')-Ib-cr-negative Enterobacter cloacae SH39 harboring GyrA S83I, ParC S80I mutant, wild-type GyrB and qnrA genes by agar dilution method; format: functional
Enterobacter cloacae [22] = assay: Antimicrobial activity against aac(6')-Ib-cr-negative Enterobacter cloacae SH39T harboring qnrA gene by agar dilution method; format: functional
Citrobacter freundii [23] = assay: Antimicrobial activity against aac(6')-Ib-cr-positive Citrobacter freundii TJ15T harboring wild-type GyrA, ParC, GyrB genes by agar dilution method; format: functional; summary of the method: as §1
Enterobacter cloacae [24] = assay: Antimicrobial activity against aac(6')-Ib-cr-negative Enterobacter cloacae WH42 harboring wild-type GyrA, ParC, GyrB and qnrA genes by agar dilution method; format: functional
Enterobacter cloacae [25] = assay: Antimicrobial activity against aac(6')-Ib-cr-negative Enterobacter cloacae WH42T harboring qnrA gene by agar dilution method; format: functional
Escherichia coli [26] = assay: Antimicrobial activity against aac(6')-Ib-cr-negative Escherichia coli PU12 harboring GyrA S83L mutant, wild-type GyrB, ParC and qnrS genes by agar dilution method; format: functional; summary of the method: as §1
Escherichia coli [27] = assay: Antimicrobial activity against aac(6')-Ib-cr-positive Escherichia coli FJ3 harboring GyrA S83L, ParC S80R mutant, wild-type GyrB and qnrB genes by agar dilution method; format: functional; summary of the method: as §1
Escherichia coli [28] = assay: Antimicrobial activity against aac(6')-Ib-cr-positive Escherichia coli FJ3T harboring wild-type GyrA, ParC, GyrB and qnrB genes by agar dilution method
Enterobacter cloacae [29] = assay: Antimicrobial activity against aac(6')-Ib-cr-negative Enterobacter cloacae FJ61 harboring GyrA S83I, GyrA D87A, ParC S80I mutant, wild-type GyrB and qnrS genes by agar dilution method; format: functional
Enterobacter cloacae [30] = assay: Antimicrobial activity against aac(6')-Ib-cr-negative Enterobacter cloacae FJ61T harboring qnrS gene by agar dilution method; format: functional
Enterobacter cloacae [31] = assay: Antimicrobial activity against aac(6')-Ib-cr-positive Enterobacter cloacae FJ63 harboring GyrA S83I, GyrA D87A, ParC S80I mutant, wild-type GyrB and qnrS genes by agar dilution method; format: functional
Enterobacter cloacae [32] = assay: Antimicrobial activity against aac(6')-Ib-cr-positive Enterobacter cloacae FJ63T harboring qnrS gene by agar dilution method; format: functional
Enterobacter cloacae [33] = assay: Antimicrobial activity against aac(6')-Ib-cr-negative Enterobacter cloacae FJ67 harboring […] and qnrS genes by agar dilution method; format: functional
Enterobacter cloacae [34] = assay: Antimicrobial activity against aac(6')-Ib-cr-negative Enterobacter cloacae FJ67T harboring qnrS gene by agar dilution method; format: functional
Enterobacter cloacae [35] = assay: Antimicrobial activity against aac(6')-Ib-cr-negative Enterobacter cloacae GZ47 harboring qnrB and qnrS genes by agar dilution method; format: functional
Enterobacter cloacae [36] = assay: Antimicrobial activity against aac(6')-Ib-cr-negative Enterobacter cloacae GZ47T harboring qnrB gene by agar dilution method; format: functional
Enterobacter cloacae [37] = assay: Antimicrobial activity against aac(6')-Ib-cr-negative Enterobacter cloacae GZ51 harboring qnrA gene by agar dilution method; format: functional
Enterobacter cloacae [38] = assay: Antimicrobial activity against aac(6')-Ib-cr-negative Enterobacter cloacae GZ51T harboring qnrA gene by agar dilution method; format: functional
Citrobacter freundii [39] = assay: Antimicrobial activity against aac(6')-Ib-cr-negative Citrobacter freundii JN64T harboring qnrA gene by agar dilution method; format: functional; summary of the method: as §1
Escherichia coli [40] = assay: Antimicrobial activity against aac(6')-Ib-cr-negative Escherichia coli PU12T harboring wild-type GyrA, GyrB, ParC and qnrS genes by agar dilution method; format: functional; summary of the method: as §1

SMILES: O=C(O)c1cn(C2CC2)c2cc(N3CCNCC3)c(F)cc2c1=O [CIPROFLOXACIN]
- MIC (Citrobacter freundii [1]): > 32 µg/mL
- MIC (Citrobacter freundii [2]): 1 µg/mL (≈ 3.02 µM)
- MIC (Klebsiella pneumoniae [3]): > 32 µg/mL
- MIC (Klebsiella pneumoniae [4]): 0.5 µg/mL (≈ 1.51 µM)
- MIC (Klebsiella pneumoniae [5]): > 32 µg/mL
- MIC (Klebsiella pneumoniae [6]): 0.5 µg/mL (≈ 1.51 µM)
- MIC (Citrobacter freundii [7]): 16 µg/mL (≈ 48.3 µM)
- MIC (Klebsiella pneumoniae [8]): 2 µg/mL (≈ 6.04 µM)
- MIC (Klebsiella pneumoniae [9]): 1 µg/mL (≈ 3.02 µM)
- MIC (Klebsiella pneumoniae [10]): > 32 µg/mL
- MIC (Klebsiella pneumoniae [11]): 1 µg/mL (≈ 3.02 µM)
- MIC (Citrobacter freundii [12]): > 32 µg/mL
- MIC (Citrobacter freundii [13]): 1 µg/mL (≈ 3.02 µM)
- MIC (Klebsiella pneumoniae [14]): > 32 µg/mL
- MIC (Klebsiella pneumoniae [15]): 1 µg/mL (≈ 3.02 µM)
- MIC (Klebsiella pneumoniae [16]): > 32 µg/mL
- MIC (Klebsiella pneumoniae [17]): 0.5 µg/mL (≈ 1.51 µM)
- MIC (Citrobacter freundii [18]): 8 µg/mL (≈ 24.1 µM)
- MIC (Citrobacter freundii [19]): 4 µg/mL (≈ 12.1 µM)
- MIC (Citrobacter freundii [20]): 0.5 µg/mL (≈ 1.51 µM)

SMILES: C[C@H]1COc2c(N3CCN(C)CC3)c(F)cc3c(=O)c(C(=O)O)cn1c23.C[C@H]1COc2c(N3CCN(C)CC3)c(F)cc3c(=O)c(C(=O)O)cn1c23.O [LEVOFLOXACIN]
- MIC (Citrobacter freundii [1]): 32 µg/mL
- MIC (Citrobacter freundii [2]): 0.25 µg/mL
- MIC (Enterobacter cloacae [21]): 32 µg/mL
- MIC (Enterobacter cloacae [22]): 0.5 µg/mL
- MIC (Klebsiella pneumoniae [3]): > 32 µg/mL
- MIC (Klebsiella pneumoniae [5]): 32 µg/mL
- MIC (Klebsiella pneumoniae [6]): 0.25 µg/mL
- MIC (Citrobacter freundii [7]): 4 µg/mL
- MIC (Citrobacter freundii [23]): 0.5 µg/mL
- MIC (Enterobacter cloacae [24]): 2 µg/mL
- MIC (Enterobacter cloacae [25]): 0.25 µg/mL
- MIC (Klebsiella pneumoniae [9]): 0.25 µg/mL
- MIC (Escherichia coli [26]): 4 µg/mL
- MIC (Escherichia coli [27]): 4 µg/mL
- MIC (Escherichia coli [28]): 0.25 µg/mL
- MIC (Enterobacter cloacae [29]): > 32 µg/mL
- MIC (Enterobacter cloacae [30]): 0.5 µg/mL
- MIC (Enterobacter cloacae [31]): > 32 µg/mL
- MIC (Enterobacter cloacae [32]): 0.5 µg/mL
- MIC (Enterobacter cloacae [33]): 8 µg/mL
- MIC (Enterobacter cloacae [34]): 1 µg/mL
- MIC (Klebsiella pneumoniae [10]): > 32 µg/mL
- MIC (Klebsiella pneumoniae [11]): 0.25 µg/mL
- MIC (Enterobacter cloacae [35]): 2 µg/mL
- MIC (Enterobacter cloacae [36]): 0.25 µg/mL
- MIC (Enterobacter cloacae [37]): 0.5 µg/mL
- MIC (Enterobacter cloacae [38]): 0.25 µg/mL
- MIC (Citrobacter freundii [12]): 16 µg/mL
- MIC (Citrobacter freundii [13]): 0.25 µg/mL
- MIC (Klebsiella pneumoniae [14]): 8 µg/mL
- MIC (Klebsiella pneumoniae [15]): 0.25 µg/mL
- MIC (Klebsiella pneumoniae [16]): > 32 µg/mL
- MIC (Klebsiella pneumoniae [17]): 0.25 µg/mL
- MIC (Citrobacter freundii [18]): 8 µg/mL
- MIC (Citrobacter freundii [39]): 0.5 µg/mL
- MIC (Citrobacter freundii [19]): 2 µg/mL
- MIC (Citrobacter freundii [20]): 0.25 µg/mL

SMILES: CO/N=C(\C(=O)N[C@@H]1C(=O)N2C(C(=O)[O-])=C(C[N+]3(C)CCCC3)CS[C@H]12)c1csc(N)n1
- MIC (Escherichia coli [40]): 2 µg/mL (≈ 4.16 µM)
- MIC (Citrobacter freundii [1]): 1 µg/mL (≈ 2.08 µM)
- MIC (Klebsiella pneumoniae [3]): 1 µg/mL (≈ 2.08 µM)
- MIC (Klebsiella pneumoniae [5]): 0.5 µg/mL (≈ 1.04 µM)
- MIC (Klebsiella pneumoniae [8]): 2 µg/mL (≈ 4.16 µM)
- MIC (Klebsiella pneumoniae [9]): 1 µg/mL (≈ 2.08 µM)
- MIC (Escherichia coli [26]): 2 µg/mL (≈ 4.16 µM)
- MIC (Escherichia coli [27]): 8 µg/mL (≈ 16.6 µM)
- MIC (Escherichia coli [28]): 4 µg/mL (≈ 8.32 µM)
- MIC (Citrobacter freundii [13]): 1 µg/mL (≈ 2.08 µM)
- MIC (Klebsiella pneumoniae [14]): 2 µg/mL (≈ 4.16 µM)
- MIC (Klebsiella pneumoniae [15]): 2 µg/mL (≈ 4.16 µM)
- MIC (Klebsiella pneumoniae [16]): 2 µg/mL (≈ 4.16 µM)
- MIC (Klebsiella pneumoniae [17]): 1 µg/mL (≈ 2.08 µM)
- MIC (Citrobacter freundii [39]): 4 µg/mL (≈ 8.32 µM)
- MIC (Citrobacter freundii [19]): 0.25 µg/mL (≈ 0.52 µM)
